What all share (assay type): functional
In test [1] the test system is Streptococcus mutans. Briefly: Bactericidal activity against Streptococcus mutans ATCC 35668 after 3 days. The settings on record: ATCC 35668, 72 h. Summed up:
(§1)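 From microbroth wells without visible growth after 24 h, aliquots were spread on THB agar and incubated 3 days at 37 °C. MBC was the lowest concentration giving no colony formation. Three independent experiments.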

Test [2] concerns Streptococcus mutans. Briefly: Antibacterial activity against Streptococcus mutans ATCC 35668 after 24 hrs by microbroth dilution assay. The settings on record: ATCC 35668, 24 h. In short, it runs like this: (§2)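 EtOH stocks tested as a 2-fold series (200–0.78 μg/mL) mixed with an equal volume of overnight culture diluted to OD660 0.2. Medium was THB plus hemin 10 μg/mL and vitamin K 10 μg/mL. P. gingivalis was run anaerobically (N2/H2/CO2 80/10/10) and S. mutans aerobically. After 24 h at 37 °C growth was read visually; MIC was the lowest concentration without growth. Three independent experiments.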
In general terms: Dilution methods test growth across graded concentrations, often in twofold steps.

The test system of test [3] is Porphyromonas gingivalis. Briefly: Bactericidal activity against Porphyromonas gingivalis ATCC 33277 after 3 days. The settings on record: ATCC 33277, 72 h. In short, it runs like this: as §1
Test [4] relates to Porphyromonas gingivalis. Briefly: Antibacterial activity against Porphyromonas gingivalis ATCC 33277 after 24 hrs by microbroth dilution assay. The settings on record: ATCC 33277, 24 h. Summed up:
as §2

Structures are written as SMILES. In brackets after ≈: the same amount, converted by molar mass. Some results are limits rather than exact numbers.

As a reminder, the MBC is the lowest tested concentration that kills the bacteria rather than only halting them. Low readings indicate more potent killing, high ones less potent killing. Broadly, the MIC is the least concentration at which growth counts as inhibited. A high value points to weaker potency. Take `COc1cc2occ(-c3ccc(O)cc3)c(=O)c2c(O)c1CC=C(C)C` [GANCAONIN G]: the results for the MBC in the test on Streptococcus mutans [1] and in the test on Porphyromonas gingivalis [3] were greater than 200 µg/mL and 200 µg/mL (≈ 568 µM), respectively. The MIC in the test on Streptococcus mutans [2] is greater than 200 µg/mL; in the test on Porphyromonas gingivalis [4] it was 200 µg/mL (≈ 568 µM).

On to `COc1c2c(cc3oc(=O)c4c5ccc(O)cc5oc4c13)OC(C)(C)CC2` [ISOGLYCYROL], for which the MBC is greater than 200 µg/mL against Streptococcus mutans [1] and 200 µg/mL (≈ 546 µM) against Porphyromonas gingivalis [3]. Moreover, the minimal inhibitory concentration (MIC) with Streptococcus mutans [2] was greater than 200 µg/mL; in the test with Porphyromonas gingivalis [4] it was 200 µg/mL (≈ 546 µM).

`COc1c(CC=C(C)C)c(O)cc2c1C[C@H](c1ccc3c(c1O)C=CC(C)(C)O3)CO2`: the minimal bactericidal concentration (MBC) against Streptococcus mutans [1] and against Porphyromonas gingivalis [3] was 12.5 µg/mL (≈ 29.6 µM) throughout. Further, the minimal inhibitory concentration (MIC) in the test with Streptococcus mutans [2] and in the test on Porphyromonas gingivalis [4] was 12.5 µg/mL (≈ 29.6 µM) each time.

For `COc1c2c(cc3c1C[C@H](c1ccc(O)c(CC=C(C)C)c1O)CO3)OC(C)(C)C=C2`, the minimum bactericidal concentration (MBC) with Streptococcus mutans [1] was greater than 200 µg/mL; in the test with Porphyromonas gingivalis [3], 6.25 µg/mL (≈ 14.8 µM). Further, the minimum inhibitory concentration (MIC) was found to be 25 µg/mL (≈ 59.2 µM) in the test on Streptococcus mutans [2] and 6.25 µg/mL (≈ 14.8 µM) against Porphyromonas gingivalis [4].

As to `CN(C)[C@@H]1C(O)=C(C(N)=O)C(=O)[C@@]2(O)C(O)=C3C(=O)c4c(O)cccc4[C@@](C)(O)[C@H]3C[C@@H]12` [TETRACYCLINE], the MBC against Porphyromonas gingivalis [3] was 12.5 µg/mL (≈ 28.1 µM). This compound registered an MIC in the test with Porphyromonas gingivalis [4] of 1.56 µg/mL (≈ 3.51 µM).

Consider `COc1c(CC=C(C)C)c(O)cc2c1C[C@H](c1ccc(O)c(CC=C(C)C)c1O)CO2` [LICORICIDIN], for which the MBC against Streptococcus mutans [1] came to 25 µg/mL (≈ 58.9 µM); against Porphyromonas gingivalis [3], 3.12 µg/mL (≈ 7.36 µM). The MIC in the test with Streptococcus mutans [2] was found to be 12.5 µg/mL (≈ 29.4 µM); with Porphyromonas gingivalis [4], 3.12 µg/mL (≈ 7.36 µM).

For `COc1c(CC=C(C)C)c(O)cc2c1C[C@H](c1ccc(O)c3c1OC(C)(C)C=C3)CO2`, the MBC against Streptococcus mutans [1] and against Porphyromonas gingivalis [3] was 6.25 µg/mL (≈ 14.8 µM) throughout. In addition, the MIC against Streptococcus mutans [2] and against Porphyromonas gingivalis [4] was 6.25 µg/mL (≈ 14.8 µM) in each case.

In the case of `COc1c(CC=C(C)C)c(O)cc2c1C[C@H](C1=CC(=O)C(O)=C(CC=C(C)C)C1=O)CO2`, the results for the minimum bactericidal concentration (MBC) with Streptococcus mutans [1] and against Porphyromonas gingivalis [3] were greater than 200 µg/mL and 25 µg/mL (≈ 57 µM), respectively. Further, the figures for the MIC with Streptococcus mutans [2] and in the test on Porphyromonas gingivalis [4] were greater than 200 µg/mL and 25 µg/mL (≈ 57 µM), respectively.

Take `COc1c(CC=C(C)C)c(O)cc2c1[C@@H]1Oc3c(ccc(O)c3CC=C(C)C)[C@@H]1CO2`: the MBC against Streptococcus mutans [1] was greater than 200 µg/mL; against Porphyromonas gingivalis [3], 50 µg/mL (≈ 118 µM). Also, the MIC against Streptococcus mutans [2] was 200 µg/mL (≈ 473 µM); against Porphyromonas gingivalis [4], 50 µg/mL (≈ 118 µM).

Consider `CC1(C)S[C@@H]2[C@H](NC(=O)Cc3ccccc3)C(=O)N2[C@H]1C(=O)O` [PENICILLIN G], for which the MBC against Streptococcus mutans [1] turned out to be 1.56 µg/mL (≈ 4.67 µM). Also, the MIC against Streptococcus mutans [2] was 0.05 µg/mL (≈ 0.15 µM).

The record behind these values is ChEMBL document CHEMBL3124836, “Pyrano-isoflavans from Glycyrrhiza uralensis with antibacterial activity against Streptococcus mutans and Porphyromonas gingivalis” (2014).
